In ChEMBL document CHEMBL1123371, “5-HT1 and 5-HT2 binding characteristics of some quipazine analogues” (J Med Chem, 1986):
Calls of active or inactive are those of the source. The calls are words filed in the database; no cut-off is given here.

Experiments:
[1] = Displacement of [3H]5-HT from 5-hydroxytryptamine 1 receptor of rat cortical membrane homogenates
[2] = target: Serotonin 2 (5-HT2) receptor (Rattus norvegicus, UniProt P30994+P08909+P14842); assay: Displacement of [3H]ketanserin from 5-hydroxytryptamine 2 receptor of rat cortical membrane homogenates
[3] = tested on: Rattus norvegicus; assay: Compound was evaluated in tests of stimulus generalization using animals trained to discriminate DOM from saline, and the mean responses per min at dose of 0.5 mg/kg; format: functional
Method in brief: (§1)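 Male Sprague-Dawley rats (n = 10) trained to discriminate 1.0 mg/kg DOM HCl from saline on a two-lever operant task, VI 15-s food reinforcement. Test doses were given ip in random order, 15 min pre-session, with at least three training sessions between tests. Responding was scored in a 2.5-min extinction session. Rats with fewer than five total responses were counted as disrupted.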

[4] = tested on: Rattus norvegicus; assay: Compound was evaluated in stimulus generalization studies in DOM trained animals and the number of animals responding /number to receive dose of drug at dose of 3.0 mg/kg; 1/4; format: functional; method in brief: as §1
[5] = tested on: Rattus norvegicus; assay: Compound was evaluated in stimulus generalization studies in DOM trained animals and the number of animals responding /number to receive dose of drug at dose of 2.5 mg/kg; 3/6; format: functional; method in brief: as §1
[6] = tested on: Rattus norvegicus; assay: Compound was evaluated in stimulus generalization studies in DOM trained animals and the number of animals responding /number to receive dose of drug at dose of 2.2 mg/kg; 2/5; format: functional; method in brief: as §1
[7] = tested on: Rattus norvegicus; assay: Compound was evaluated in stimulus generalization test using animals trained to discriminate TFMPP from saline, and the mean responses per min at dose of 1.0 mg/kg; format: functional
Method in brief: (§2)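 Male Sprague-Dawley rats (n = 6) trained to discriminate 0.5 mg/kg TFMPP HCl from saline on a two-lever operant task, VI 15-s food reward. Challenge doses were given ip in random order 15 min before a 2.5-min extinction test, with at least three training sessions between tests. Fewer than five total responses was scored as disruption.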

[8] = tested on: Rattus norvegicus; assay: Compound was evaluated in stimulus generalization studies in DOM trained animals and the number of animals responding /number to receive dose of drug at dose of 0.5 mg/kg; 3/3; format: functional; method in brief: as §1
[9] = tested on: Rattus norvegicus; assay: Compound was evaluated in tests of stimulus generalization using animals trained to discriminate DOM from saline, and the drug appropriate responding at dose of 3.0 mg/kg; Not responding; format: functional, organism-based; design: dose 3 mg/kg; method in brief: as §1
[10] = tested on: Rattus norvegicus; assay: Stimulus generalization studies in TFMPP trained animals and the number of animals responding /number to receive dose of drug was determined at dose of 2.5 mg/kg; 5/5; format: functional; method in brief: as §2
[11] = tested on: Rattus norvegicus; assay: Compound was evaluated in tests of stimulus generalization using animals trained to discriminate DOM from saline, and the drug appropriate responding at dose of 2.7 mg/kg; Not responding; format: functional, organism-based; design: dose 2.7 mg/kg; method in brief: as §1
[12] = tested on: Rattus norvegicus; assay: Compound was evaluated in stimulus generalization test using animals trained to discriminate TFMPP from saline, and the mean responses per min at dose of 2.5 mg/kg; format: functional; method in brief: as §2
[13] = tested on: Rattus norvegicus; assay: Compound was evaluated in stimulus generalization test using animals trained to discriminate TFMPP from saline, and the mean responses per min at dose of 0.5 mg/kg; format: functional; method in brief: as §2
[14] = tested on: Rattus norvegicus; assay: Compound was evaluated in stimulus generalization test using animals trained to discriminate TFMPP from saline, and the drug appropriate responding at dose of 2.5 mg/kg; format: functional; method in brief: as §2
[15] = tested on: Rattus norvegicus; assay: Compound was evaluated in stimulus generalization studies in DOM trained animals and the number of animals responding /number ot receive dose of drug at dose of 2.0 mg/kg; 3/4; format: functional; method in brief: as §1
[16] = tested on: Rattus norvegicus; assay: Compound was evaluated in tests of stimulus generalization using animals trained to discriminate DOM from saline, and the drug appropriate responding at dose of 2.2 mg/kg; Not responding; format: functional, organism-based; design: dose 2.2 mg/kg; method in brief: as §1
[17] = species on record: Rattus norvegicus; assay: Compound was tested for the doses at which the animals would be expected to make approximately 50% of their responses on the DOM-appropriate lever; format: functional
Method in brief: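 DOM-trained rats (1.0 mg/kg DOM HCl vs saline, two-lever, VI 15 s, food) were given ip doses 15 min before a 2.5-min extinction session. Where >80% of responses fell on the DOM lever (generalization), the dose expected to give about 50% DOM-lever responding was calculated from dose–response data and reported with 95% confidence limits.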

[18] = tested on: Rattus norvegicus; assay: Compound was evaluated in stimulus generalization test using animals trained to discriminate TFMPP from saline, and the drug appropriate responding at dose of 1.0 mg/kg; format: functional; method in brief: as §2
[19] = tested on: Rattus norvegicus; assay: Compound was evaluated in tests of stimulus generalization using animals trained to discriminate DOM from saline, and the drug appropriate responding at dose of 2.0 mg/kg; format: functional; method in brief: as §1
[20] = tested on: Rattus norvegicus; assay: Stimulus generalization studies in TFMPP trained animals and the number of animals responding /number to receive dose of drug was determined at dose of 1 mg/kg; 3/4; format: functional; method in brief: as §2
[21] = tested on: Rattus norvegicus; assay: Compound was evaluated in stimulus generalization test using animals trained to discriminate TFMPP from saline, and the drug appropriate responding at dose of 0.5 mg/kg; format: functional; method in brief: as §2
[22] = tested on: Rattus norvegicus; assay: Stimulus generalization studies in TFMPP trained animals and the number of animals responding /number to receive dose of drug was determined at dose of 0.5 mg/kg; 3/3; format: functional; method in brief: as §2
[23] = tested on: Rattus norvegicus; assay: Compound was evaluated in stimulus generalization studies in DOM trained animals and the number of animals responding /number to receive dose of drug at dose of 2.7 mg/kg; 1/4; format: functional; method in brief: as §1
[24] = tested on: Rattus norvegicus; assay: Compound was evaluated in tests of stimulus generalization using animals trained to discriminate DOM from saline, and the drug appropriate responding at dose of 2.5 mg/kg; format: functional; method in brief: as §1
[25] = tested on: Rattus norvegicus; assay: Compound was evaluated in tests of stimulus generalization using animals trained to discriminate DOM from saline, and the drug appropriate responding at dose of 0.5 mg/kg; format: functional; method in brief: as §1
[26] = tested on: Rattus norvegicus; assay: Compound was evaluated in tests of stimulus generalization using animals trained to discriminate DOM from saline, and the mean responses per min at dose of 2.5 mg/kg; format: functional; method in brief: as §1
[27] = tested on: Rattus norvegicus; assay: Compound was evaluated in tests of stimulus generalization using animals trained to discriminate DOM from saline, and the mean responses per min at dose of 2.0 mg/kg; format: functional; method in brief: as §1
[28] = tested on: Rattus norvegicus; assay: Stimulus generalization studies in TFMPP trained animals and the number of animals responding /number to receive dose of drug was determined at dose of 1.0 mg/kg; 10/10; format: functional

c1ccc2nc(N3CCNCC3)ccc2c1 [QUIPAZINE]
Ki [1]: 230 nM | Ki [2]: 230 nM

c1ccc2c(N3CCNCC3)cccc2c1
Mean response/min [3]: 18 | Activity [4]: 1 | Activity [5]: 3 | Activity [6]: 2 | Mean response/min [7]: 17.3 | Activity [8]: 3 | Drug responding [9]: inactive | Ki [1]: 5 nM | Ki [2]: 18 nM | Activity [10]: 5 | Drug responding [11]: inactive | Mean response/min [12]: 16.4 | Mean response/min [13]: 19.1 | Drug responding [14]: 96% | Activity [15]: 3 | Drug responding [16]: inactive | ED50 [17]: 1 mg/kg | Drug responding [18]: 41% | Drug responding [19]: 7% | Activity [20]: 3 | Drug responding [21]: 15% | Activity [22]: 3 | Activity [23]: 1 | Drug responding [24]: 37% | Drug responding [25]: 14% | Mean response/min [26]: 2.6 | Mean response/min [27]: 8.8

COc1cccc2ccc(N3CCCCC3)nc12
Ki [1]: 33000 nM | Ki [2]: 71000 nM

COc1cc(CC(C)N)c(OC)cc1C (stereo not drawn) [DOM]
Activity [28]: 10

COc1cccc2ccc(N3CCNCC3)nc12
Ki [1]: 415 nM | Ki [2]: 310 nM

c1ccc2nc(N3CCCCC3)ccc2c1
Ki [1]: > 100000 nM | Ki [2]: > 150000 nM

NC1CCc2ccccc2C1 (stereo not drawn)
Ki [1]: 380 nM | Ki [2]: 11100 nM
